Reference: ChEMBL document CHEMBL4364253, “Application of Dually Activated Michael Acceptor to the Rational Design of Reversible Covalent Inhibitor for Enterovirus 71 3C Protease” (J Med Chem, 2019)
Calls of active or inactive are those of the source.

Tests used:
[1] = target: T1, Calpain-1 catalytic subunit (Homo sapiens) (UniProt P07384); test: Inhibition of human Calpain1 at 50 uM using Ac-LLY-AFC as substrate preincubated for 5 mins followed by substrate addition and measured after 10 mins by fluorescence method relative to control
T1 sequence (whole entry): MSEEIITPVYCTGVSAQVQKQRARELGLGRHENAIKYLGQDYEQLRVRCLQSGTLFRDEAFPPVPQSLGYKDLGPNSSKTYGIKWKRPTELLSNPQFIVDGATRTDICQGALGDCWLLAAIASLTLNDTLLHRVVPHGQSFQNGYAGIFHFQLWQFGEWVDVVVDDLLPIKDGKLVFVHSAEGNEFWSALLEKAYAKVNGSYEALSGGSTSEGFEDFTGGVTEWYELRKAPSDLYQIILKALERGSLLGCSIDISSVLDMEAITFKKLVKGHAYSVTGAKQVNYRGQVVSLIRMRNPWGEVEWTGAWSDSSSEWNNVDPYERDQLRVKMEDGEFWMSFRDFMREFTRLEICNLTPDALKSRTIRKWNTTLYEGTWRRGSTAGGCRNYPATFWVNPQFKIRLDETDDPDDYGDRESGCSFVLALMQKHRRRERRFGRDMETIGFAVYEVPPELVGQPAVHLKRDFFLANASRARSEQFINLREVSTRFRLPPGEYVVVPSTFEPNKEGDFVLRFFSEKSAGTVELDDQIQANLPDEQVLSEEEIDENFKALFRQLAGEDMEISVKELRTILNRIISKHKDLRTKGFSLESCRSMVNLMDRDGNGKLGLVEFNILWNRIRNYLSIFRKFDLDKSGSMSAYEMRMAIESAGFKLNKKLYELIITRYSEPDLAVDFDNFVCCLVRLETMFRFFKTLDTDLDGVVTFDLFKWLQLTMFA

[2] = target: T2, Cathepsin K (Homo sapiens) (UniProt P43235); test: Inhibition of human Cathepsin K at 50 uM using Ac-LR-AFC as substrate preincubated for 10 to 15 mins followed by substrate addition and measured for 30 to 60 mins by fluorescence method relative to control
T2 sequence (whole entry): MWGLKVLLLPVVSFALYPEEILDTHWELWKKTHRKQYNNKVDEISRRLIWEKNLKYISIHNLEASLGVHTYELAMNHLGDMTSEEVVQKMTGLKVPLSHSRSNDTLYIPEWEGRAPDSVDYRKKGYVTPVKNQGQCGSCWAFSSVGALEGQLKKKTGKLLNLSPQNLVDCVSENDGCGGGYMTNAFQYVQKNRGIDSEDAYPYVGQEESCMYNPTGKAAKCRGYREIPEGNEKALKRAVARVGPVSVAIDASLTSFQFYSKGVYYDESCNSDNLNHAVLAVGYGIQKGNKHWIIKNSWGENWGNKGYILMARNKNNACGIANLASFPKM

RD = test: Cytotoxicity against human RD cells at 100 uM after 24 hrs by WST-1 assay relative to control; format: cell-based
[3] = Reversible inhibition of Enterovirus 71 3C protease assessed as overall inhibition constant using NMA-IEALFQGPPK(DNP)FR as substrate pre-incubated for 30 mins followed by substrate addition and measured over 30 mins by fluorescence method; set-up: species or system Enterovirus A71
Enterovirus A71 [4] = test: Antiviral activity against pseudotyped Enterovirus A71 infected in human muscular rhabdomyosarcoma cells treated prior to viral infection and measured after 24 hrs by luminescence method; format: functional, organism-based; conditions: Enterovirus A
[5] = target: Chymotrypsinogen A (Bos taurus) (UniProt P00766); test: Inhibition of bovine pancreas alpha-chymotrypsin at 50 uM after 30 mins using N-Succinyl-L-phenylalanine- p-nitroanilide measured for 30 mins
Enterovirus A71 [6] = test: Irreversible covalent inhibition of Enterovirus 71 3C protease assessed as Kinact/Ki ratio using NMA-IEALFQGPPK(DNP)FR as substrate and measured for 1 to 1.5 hrs by fluorescence method
Enterovirus A71 [7] = test: Irreversible covalent inhibition of Enterovirus 71 3C protease assessed as steady-state velocity approaching zero up to 64 uM using NMA-IEALFQGPPK(DNP)FR as substrate by fluorescence method
Enterovirus A71 [8] = test: Irreversible covalent inhibition of Enterovirus 71 3C protease up to 80 uM using NMA-IEALFQGPPK(DNP)FR as substrate by fluorescence method; conditions: TDE = time-dependent effect
Enterovirus A71 [9] = test: Binding affinity to Enterovirus 71 3C protease assessed as enzyme-compound covalent adduct formation via Cys147 residue by measuring ratio of peak intensity of covalently modified to unmodified protein at 10 equivalent after 30 mins by HPLC-ESI/MS analysis
In short: (§1)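 Recombinant EV71 3C protease (40 µM) incubated with inhibitor at 30 °C in 50 mM Tris, 150 mM NaCl, 1 mM EDTA-2Na, pH 7.0. Free inhibitor and salts removed by three ultrafiltration washes with water (10 kDa cutoff). Analysis by HPLC-ESI-Orbitrap MS with 0.1% formic acid water/acetonitrile mobile phases. Spectra deconvoluted; modification given as adduct-to-unmodified protein peak intensity ratio (I_add/I_pro).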

Enterovirus A71 [10] = test: Binding affinity to Enterovirus 71 3C protease assessed as enzyme-compound covalent adduct formation via Cys147 residue by measuring ratio of peak intensity of covalently modified to unmodified protein at 10 to 20 equivalent after 1 hr by HPLC-ESI/MS analysis; in short: as §1
Enterovirus A71 [11] = test: Reversible inhibition of Enterovirus 71 3C protease assessed as recovery of enzyme activity at 10 to 20 equivalent using peptide substrate pre-incubated for 1 hr followed by dilution prior to substrate addition using ultra-filtered sample relative to control
Enterovirus A71 [12] = test: Reversible inhibition of Enterovirus 71 3C protease assessed as recovery of enzyme activity at 10 to 20 equivalent using peptide substrate pre-incubated for 1 hr followed by dialysis and subsequent substrate addition measured up to 72 hrs relative to control; set-up: scale not given: the % may be the effect or the level left

Row | Structure (SMILES) | Activity (RD) [%] | Ki [3] [nM] | EC50 (Enterovirus A71 [4]) [nM] | also measured
1 | Cc1cc(C(=O)N[C@@H](Cc2ccc(F)cc2)C(=O)N[C@H](/C=C(\C#N)c2ccccn2)C[C@@H]2CCCNC2=O)no1 | 100 | 119 | 460 | inhibition [1]: < 50%; inhibition [2]: 65%; inhibition [5]: inactive
2 | Cc1cc(C(=O)N[C@@H](Cc2ccc(F)cc2)C(=O)N[C@H](/C=C(\C#N)c2ccsc2)C[C@@H]2CCCNC2=O)no1 |  | 516 | 3100 | inhibition [1]: < 50%; inhibition [2]: < 50%; inhibition [5]: inactive
3 | Cc1cc(C(=O)N[C@@H](Cc2ccc(F)cc2)C(=O)N[C@H](C=C(Br)C#N)C[C@@H]2CCCNC2=O)no1 | 100 |  | > 100000 | 
4 | COC(=O)C(C#N)C[C@H](C[C@@H]1CCCNC1=O)NC(=O)[C@H](Cc1ccc(F)cc1)NC(=O)c1cc(C)on1 (mixture of isomers) |  |  | > 100000 | 
5 | CCCN(C(=O)OC(C)(C)C)C(=O)/C(C#N)=C/[C@H](C[C@@H]1CCCNC1=O)NC(=O)[C@H](Cc1ccc(F)cc1)NC(=O)c1cc(C)on1 |  | 18 | 89 | 
6 | CC(C#N)=C[C@H](C[C@@H]1CCCNC1=O)NC(=O)[C@H](Cc1ccc(F)cc1)NC(=O)c1cc(C)on1 |  |  | > 100000 | 
7 | COC(=O)C(Cl)=C[C@H](C[C@@H]1CCCNC1=O)NC(=O)[C@H](Cc1ccc(F)cc1)NC(=O)c1cc(C)on1 | 100 | 152 | 670 | inhibition [1]: < 50%; inhibition [2]: < 50%; inhibition [5]: inactive
8 | CNC(=O)/C=C/[C@H](C[C@@H]1CCCNC1=O)NC(=O)[C@H](Cc1ccc(F)cc1)NC(=O)c1cc(C)on1 |  |  | 21000 | Ratio (Enterovirus A71 [6]): 46 M⁻¹ s⁻¹; inhibition (Enterovirus A71 [7]): Active; inhibition (Enterovirus A71 [8]): Tde; Ratio (Enterovirus A71 [9]): > 100
9 | CNC(=O)/C(C#N)=C/[C@H](C[C@@H]1CCCNC1=O)NC(=O)[C@H](Cc1ccc(F)cc1)NC(=O)c1cc(C)on1 |  | 304 | 400 | inhibition [1]: < 50%; inhibition [2]: < 50%; Ratio (Enterovirus A71 [10]): 0.1; Activity (Enterovirus A71 [11]): Active; inhibition [5]: inactive; Activity (Enterovirus A71 [12]): 50%
10 | CCOC(=O)C(Br)=C[C@H](C[C@@H]1CCCNC1=O)NC(=O)[C@H](Cc1ccc(F)cc1)NC(=O)c1cc(C)on1 | 100 | 117 | 350 | 
11 | Cc1cc(C(=O)N[C@@H](Cc2ccc(F)cc2)C(=O)N[C@H](/C=C(\C#N)c2ccc3ccccc3c2)C[C@@H]2CCCNC2=O)no1 |  |  | 13000 | 
12 | CCCOC(=O)/C(C#N)=C/[C@H](C[C@@H]1CCCNC1=O)NC(=O)[C@H](Cc1ccc(F)cc1)NC(=O)c1cc(C)on1 |  | 10.3 | 77 | 
13 | Cc1cc(C(=O)N[C@@H](Cc2ccc(F)cc2)C(=O)N[C@H](/C=C(/C#N)c2ccsc2)C[C@@H]2CCCNC2=O)no1 |  |  | 19500 | 
14 | CCOC(=O)/C(C#N)=C/[C@H](C[C@@H]1CCCNC1=O)NC(=O)[C@H](Cc1ccc(F)cc1)NC(=O)c1cc(C)on1 |  | 13.1 | 72 | 
15 | Cc1cc(C(=O)N[C@@H](Cc2ccc(F)cc2)C(=O)N[C@@H](C[C@@H]2CCCNC2=O)C(O)C#N)no1 (some centres not stated) |  |  |  | inhibition [1]: Active; inhibition [2]: Active
16 | Cc1cc(C(=O)N[C@@H](Cc2ccc(F)cc2)C(=O)N[C@H](/C=C(\C#N)c2ccccc2)C[C@@H]2CCCNC2=O)no1 |  |  | > 100000 | 
17 | CCOC(=O)C(Cl)=C[C@H](C[C@@H]1CCCNC1=O)NC(=O)[C@H](Cc1ccc(F)cc1)NC(=O)c1cc(C)on1 | 100 | 164 | 380 | 
18 | Cc1cc(C(=O)N[C@@H](Cc2ccc(F)cc2)C(=O)N[C@H](C=O)C[C@@H]2CCCNC2=O)no1 |  |  |  | inhibition [1]: < 50%; inhibition [2]: Active
19 | Cc1cc(C(=O)N[C@@H](Cc2ccc(F)cc2)C(=O)N[C@H](/C=C(\C#N)C(=O)OC(C)C)C[C@@H]2CCCNC2=O)no1 |  | 16.1 | 58 | 
20 | Cc1cc(C(=O)N[C@@H](Cc2ccc(F)cc2)C(=O)N[C@H](/C=C(/C#N)c2ccccn2)C[C@@H]2CCCNC2=O)no1 | 90 | 693 | 2700 | 
21 | CCCNC(=O)/C(C#N)=C/[C@H](C[C@@H]1CCCNC1=O)NC(=O)[C@H](Cc1ccc(F)cc1)NC(=O)c1cc(C)on1 |  | 752 | 990 | 
22 | CCNC(=O)/C(C#N)=C/[C@H](C[C@@H]1CCCNC1=O)NC(=O)[C@H](Cc1ccc(F)cc1)NC(=O)c1cc(C)on1 |  | 332 | 510 | 
23 | Cc1cc(C(=O)N[C@@H](Cc2ccc(F)cc2)C(=O)N[C@H](C=C(Cl)C#N)C[C@@H]2CCCNC2=O)no1 | 100 |  | > 100000 | 
24 | Cc1cc(C(=O)N[C@@H](Cc2ccc(F)cc2)C(=O)N[C@H](CC(C#N)c2ccccn2)C[C@@H]2CCCNC2=O)no1 (mixture of isomers) | 50 |  | > 100000 | 
25 | CCOC(=O)/C=C/[C@H](C[C@@H]1CCCNC1=O)NC(=O)[C@H](Cc1ccc(F)cc1)NC(=O)c1cc(C)on1 |  |  | 17000 | Ratio (Enterovirus A71 [6]): 72 M⁻¹ s⁻¹; inhibition (Enterovirus A71 [7]): Active; inhibition (Enterovirus A71 [8]): Tde
26 | COC(=O)C(Br)=C[C@H](C[C@@H]1CCCNC1=O)NC(=O)[C@H](Cc1ccc(F)cc1)NC(=O)c1cc(C)on1 | 100 | 115 | 290 | 
27 | COC(=O)/C=C/[C@H](C[C@@H]1CCCNC1=O)NC(=O)[C@H](Cc1ccc(F)cc1)NC(=O)c1cc(C)on1 |  |  | 18300 | Ratio (Enterovirus A71 [6]): 34 M⁻¹ s⁻¹; inhibition [1]: < 50%; inhibition [2]: < 50%; inhibition (Enterovirus A71 [7]): Active; inhibition (Enterovirus A71 [8]): Tde; Activity (Enterovirus A71 [11]): inactive; Ratio (Enterovirus A71 [9]): > 100; inhibition [5]: inactive
